Assay results as given in ChEMBL document CHEMBL1142148, “Antibiotic susceptibility profile of bifidobacteria as affected by oxgall, acid, and hydrogen peroxide stress” (2007).
Converted amounts (≈) assume the structure as drawn.

Experiments:
Bifidobacterium animalis [1] = test: Antimicrobial activity against Bifidobacterium animalis ATCC 27536; assay type: functional
How it was run: (§1)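 Broth microdilution in MRS plus 0.05% L-cysteine-HCl. Mid-log culture adjusted to OD650 0.1, giving about 2.5 × 10^4 to 5.0 × 10^4 CFU/well, then added to twofold serial dilutions of agent. Plates incubated anaerobically at 37°C for 18 h and read at OD650. MIC is the lowest concentration matching the uninoculated blank OD, taken as the median of four repeats.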

Bifidobacterium bifidum [2] = test: Antimicrobial activity against Bifidobacterium bifidum R0071; assay type: functional; how it was run: as §1
Bifidobacterium bifidum [3] = test: Antimicrobial activity against Bifidobacterium bifidum ATCC 15696; assay type: functional; how it was run: as §1
Bifidobacterium bifidum [4] = test: Antimicrobial activity against Bifidobacterium bifidum BB12; assay type: functional; how it was run: as §1
Bifidobacterium breve [5] = test: Antimicrobial activity against Bifidobacterium breve ATCC 15700; assay type: functional; how it was run: as §1
[6] = Antimicrobial activity against Bifidobacterium infantis ATCC 15697; assay type: functional, Bifidobacterium longum subsp. infantis; details: Bifidobacterium longum; how it was run: as §1
Bifidobacterium longum [7] = test: Antimicrobial activity against Bifidobacterium longum ATCC 15708; assay type: functional; how it was run: as §1
Bifidobacterium longum [8] = test: Antimicrobial activity against Bifidobacterium longum R0175; assay type: functional; how it was run: as §1
Bifidobacterium longum [9] = test: Antimicrobial activity against Bifidobacterium longum P/N 601377; assay type: functional; how it was run: as §1
[10] = tested on: Bifidobacterium pseudolongum; test: Antimicrobial activity against Bifidobacterium pseudolongum ATCC 25562; assay type: functional; how it was run: as §1
[11] = tested on: Bifidobacterium thermophilum; test: Antimicrobial activity against Bifidobacterium thermophilum ATCC 25866; assay type: functional; how it was run: as §1
Bifidobacterium breve [12] = test: Antimicrobial activity against Bifidobacterium breve R0070; assay type: functional; how it was run: as §1
Bifidobacterium animalis [13] = test: Antimicrobial activity against 60 min 1 M HCl-stressed Bifidobacterium animalis ATCC 27536 after 18 hrs; assay type: functional
How it was run: (§2)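 Mid-log MRS culture pelleted and resuspended in MRS broth brought to pH 2.0 with 1 M HCl, held anaerobically at 37°C for 60 min, then subcultured in MRS (pH 6.5) for 24 h anaerobically before MIC testing by broth microdilution (as for unstressed cells). Table footnote gives 18 h anaerobic regrowth after the stress. MIC is the median of four repetitions.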

Bifidobacterium bifidum [14] = test: Antimicrobial activity against 60 min 1 M HCl-stressed Bifidobacterium bifidum R0071 after 18 hrs; assay type: functional; how it was run: as §2
Bifidobacterium bifidum [15] = test: Antimicrobial activity against 60 min 1 M HCl-stressed Bifidobacterium bifidum BB12 after 18 hrs; assay type: functional; how it was run: as §2
Bifidobacterium breve [16] = test: Antimicrobial activity against 60 min 1 M HCl-stressed Bifidobacterium breve ATCC 15700 after 18 hrs; assay type: functional; how it was run: as §2
Bifidobacterium breve [17] = test: Antimicrobial activity against 60 min 1 M HCl-stressed Bifidobacterium breve R0070 after 18 hrs; assay type: functional; how it was run: as §2
[18] = Antimicrobial activity against 60 min 1 M HCl-stressed Bifidobacterium infantis ATCC 15697 after 18 hrs; assay type: functional, Bifidobacterium longum subsp. infantis; details: Bifidobacterium longum; how it was run: as §2
Bifidobacterium longum [19] = test: Antimicrobial activity against 60 min 1 M HCl-stressed Bifidobacterium longum ATCC 15707 after 18 hrs; assay type: functional; how it was run: as §2
Bifidobacterium longum [20] = test: Antimicrobial activity against 60 min 1 M HCl-stressed Bifidobacterium longum R0175 after 18 hrs; assay type: functional; how it was run: as §2
Bifidobacterium longum [21] = test: Antimicrobial activity against 60 min 1 M HCl-stressed Bifidobacterium longum P/N 601377 after 18 hrs; assay type: functional; how it was run: as §2
[22] = tested on: Bifidobacterium pseudolongum; test: Antimicrobial activity against 60 min 1 M HCl-stressed Bifidobacterium pseudolongum ATCC 25562 after 18 hrs; assay type: functional; how it was run: as §2
[23] = tested on: Bifidobacterium thermophilum; test: Antimicrobial activity against 60 min 1 M HCl-stressed Bifidobacterium thermophilum ATCC 25866 after 18 hrs; assay type: functional; how it was run: as §2
Bifidobacterium animalis [24] = test: Antimicrobial activity against 90 mins oxgall-stressed Bifidobacterium animalis ATCC 27536 after 18 hrs; assay type: functional
How it was run: (§3)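 Cells pelleted from mid-log MRS culture and resuspended in MRS (initial pH 6.5) with 0.3% (wt/vol) oxgall for 90 min anaerobically at 37°C. They were then regrown in MRS pH 6.5 for 24 h (footnote: 18 h) anaerobically and tested for MIC by the same broth microdilution assay. Median of four repetitions.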

Bifidobacterium bifidum [25] = test: Antimicrobial activity against 90 mins oxgall-stressed Bifidobacterium bifidum R0071 after 18 hrs; assay type: functional; how it was run: as §3
Bifidobacterium bifidum [26] = test: Antimicrobial activity against 90 mins oxgall-stressed Bifidobacterium bifidum ATCC 15696 after 18 hrs; assay type: functional; how it was run: as §3
Bifidobacterium bifidum [27] = test: Antimicrobial activity against 90 mins oxgall-stressed Bifidobacterium bifidum BB12 after 18 hrs; assay type: functional; how it was run: as §3
Bifidobacterium breve [28] = test: Antimicrobial activity against 90 mins oxgall-stressed Bifidobacterium breve ATCC 15700 after 18 hrs; assay type: functional; how it was run: as §3
Bifidobacterium breve [29] = test: Antimicrobial activity against 90 mins oxgall-stressed Bifidobacterium breve R0070 after 18 hrs; assay type: functional; how it was run: as §3
[30] = Antimicrobial activity against 90 mins oxgall-stressed Bifidobacterium infantis ATCC 15697 after 18 hrs; assay type: functional, Bifidobacterium longum subsp. infantis; details: Bifidobacterium longum; how it was run: as §3
Bifidobacterium longum [31] = test: Antimicrobial activity against 90 mins oxgall-stressed Bifidobacterium longum ATCC 15707 after 18 hrs; assay type: functional; how it was run: as §3
Bifidobacterium longum [32] = test: Antimicrobial activity against 90 mins oxgall-stressed Bifidobacterium longum ATCC 15708 after 18 hrs; assay type: functional; how it was run: as §3
Bifidobacterium longum [33] = test: Antimicrobial activity against Bifidobacterium longum ATCC 15707; assay type: functional; how it was run: as §1
Bifidobacterium longum [34] = test: Antimicrobial activity against 90 mins oxgall-stressed Bifidobacterium longum R0175 after 18 hrs; assay type: functional; how it was run: as §3
Bifidobacterium longum [35] = test: Antimicrobial activity against 90 mins oxgall-stressed Bifidobacterium longum P/N 601377 after 18 hrs; assay type: functional; how it was run: as §3
[36] = tested on: Bifidobacterium pseudolongum; test: Antimicrobial activity against 90 mins oxgall-stressed Bifidobacterium pseudolongum ATCC 25562 after 18 hrs; assay type: functional; how it was run: as §3
[37] = tested on: Bifidobacterium thermophilum; test: Antimicrobial activity against 90 mins oxgall-stressed Bifidobacterium thermophilum ATCC 25866 after 18 hrs; assay type: functional; how it was run: as §3
Bifidobacterium animalis [38] = test: Antimicrobial activity against 90 mins hydrogen peroxide-stressed Bifidobacterium animalis ATCC 27536 after 18 hrs; assay type: functional
How it was run: (§4)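 Stress applied for 90 min at 37°C under anaerobic conditions, using MRS (initial pH 6.5) containing H2O2 at each strain's own inhibitory concentration. The H2O2 level was set beforehand by microplate tolerance testing. Challenged cells were regrown in MRS for 24 h (footnote: 18 h) before MIC testing by broth microdilution. Median of four repetitions.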

Bifidobacterium bifidum [39] = test: Antimicrobial activity against 90 mins hydrogen peroxide-stressed Bifidobacterium bifidum R0071 after 18 hrs; assay type: functional; how it was run: as §4
Bifidobacterium bifidum [40] = test: Antimicrobial activity against 90 mins hydrogen peroxide-stressed Bifidobacterium bifidum BB12 after 18 hrs; assay type: functional; how it was run: as §4
Bifidobacterium breve [41] = test: Antimicrobial activity against 90 mins hydrogen peroxide-stressed Bifidobacterium breve ATCC 15700 after 18 hrs; assay type: functional; how it was run: as §4
Bifidobacterium breve [42] = test: Antimicrobial activity against 90 mins hydrogen peroxide-stressed Bifidobacterium breve R0070 after 18 hrs; assay type: functional; how it was run: as §4
Bifidobacterium longum [43] = test: Antimicrobial activity against 90 mins hydrogen peroxide-stressed Bifidobacterium longum ATCC 15707 after 18 hrs; assay type: functional; how it was run: as §4
Bifidobacterium longum [44] = test: Antimicrobial activity against 90 mins hydrogen peroxide-stressed Bifidobacterium longum ATCC 15708 after 18 hrs; assay type: functional; how it was run: as §4
Bifidobacterium longum [45] = test: Antimicrobial activity against 90 mins hydrogen peroxide-stressed Bifidobacterium longum R0175 after 18 hrs; assay type: functional; how it was run: as §4
Bifidobacterium longum [46] = test: Antimicrobial activity against 90 mins hydrogen peroxide-stressed Bifidobacterium longum P/N 601377 after 18 hrs; assay type: functional; how it was run: as §4
[47] = tested on: Bifidobacterium thermophilum; test: Antimicrobial activity against 90 mins hydrogen peroxide-stressed Bifidobacterium thermophilum ATCC 25866 after 18 hrs; assay type: functional; how it was run: as §4

CN[C@H](CC(C)C)C(=O)N[C@H]1C(=O)N[C@@H](CC(N)=O)C(=O)N[C@H]2C(=O)N[C@H]3C(=O)N[C@H](C(=O)N[C@H](C(=O)O)c4cc(O)cc(O)c4-c4cc3ccc4O)[C@H](O)c3ccc(c(Cl)c3)Oc3cc2cc(c3O[C@@H]2O[C@H](CO)[C@@H](O)[C@H](O)[C@H]2O[C@H]2C[C@](C)(N)[C@H](O)[C@H](C)O2)Oc2ccc(cc2Cl)[C@H]1O [VANCOMYCIN] gave an MIC (Bifidobacterium animalis [1]) of 500 µg/mL (≈ 345 µM), an MIC (Bifidobacterium bifidum [2]) of 500 µg/mL (≈ 345 µM) and an MIC (Bifidobacterium bifidum [3]) of over 500 µg/mL. It also gave an MIC (Bifidobacterium bifidum [4]) of over 500 µg/mL, an MIC (Bifidobacterium breve [5]) of over 500 µg/mL and an MIC [6] of over 500 µg/mL. The MIC (Bifidobacterium longum [7]) was 500 µg/mL (≈ 345 µM), the MIC (Bifidobacterium longum [8]) was 500 µg/mL (≈ 345 µM) and the MIC (Bifidobacterium longum [9]) was over 500 µg/mL. For the same molecule, the MIC [10] was over 500 µg/mL, the MIC [11] was over 500 µg/mL and the MIC (Bifidobacterium breve [12]) was 500 µg/mL (≈ 345 µM). It also gave an MIC (Bifidobacterium animalis [13]) of over 500 µg/mL, an MIC (Bifidobacterium bifidum [14]) of over 500 µg/mL and an MIC (Bifidobacterium bifidum [15]) of over 500 µg/mL. The MIC (Bifidobacterium breve [16]) was over 500 µg/mL, the MIC (Bifidobacterium breve [17]) was over 500 µg/mL and the MIC [18] was 0.98 µg/mL (≈ 0.676 µM). It also gave an MIC (Bifidobacterium longum [19]) of over 500 µg/mL, an MIC (Bifidobacterium longum [20]) of 0.98 µg/mL (≈ 0.676 µM) and an MIC (Bifidobacterium longum [21]) of over 500 µg/mL. For the same molecule, the MIC [22] was 0.98 µg/mL (≈ 0.676 µM), the MIC [23] was over 500 µg/mL and the MIC (Bifidobacterium animalis [24]) was 1.9 µg/mL (≈ 1.31 µM). It also gave an MIC (Bifidobacterium bifidum [25]) of over 500 µg/mL, an MIC (Bifidobacterium bifidum [26]) of over 500 µg/mL and an MIC (Bifidobacterium bifidum [27]) of over 500 µg/mL. The MIC (Bifidobacterium breve [28]) was over 500 µg/mL, the MIC (Bifidobacterium breve [29]) was over 500 µg/mL and the MIC [30] was 0.98 µg/mL (≈ 0.676 µM). For the same molecule, the MIC (Bifidobacterium longum [31]) was over 500 µg/mL, the MIC (Bifidobacterium longum [32]) was 0.98 µg/mL (≈ 0.676 µM) and the MIC (Bifidobacterium longum [33]) was 500 µg/mL (≈ 345 µM). For the same molecule, the MIC (Bifidobacterium longum [34]) was over 500 µg/mL, the MIC (Bifidobacterium longum [35]) was over 500 µg/mL and the MIC [36] was 0.98 µg/mL (≈ 0.676 µM). The MIC [37] was over 500 µg/mL, the MIC (Bifidobacterium animalis [38]) was over 500 µg/mL and the MIC (Bifidobacterium bifidum [39]) was over 500 µg/mL. It also gave an MIC (Bifidobacterium bifidum [40]) of over 500 µg/mL, an MIC (Bifidobacterium breve [41]) of over 500 µg/mL and an MIC (Bifidobacterium breve [42]) of over 500 µg/mL. The MIC (Bifidobacterium longum [43]) was over 500 µg/mL, the MIC (Bifidobacterium longum [44]) was over 500 µg/mL and the MIC (Bifidobacterium longum [45]) was over 500 µg/mL. The MIC (Bifidobacterium longum [46]) was over 500 µg/mL and the MIC [47] was over 500 µg/mL.
